From ChEMBL document CHEMBL1138555, “N-acylated and N,N'-diacylated imidazolidine-2-thione derivatives and N,N'-diacylated tetrahydropyrimidine-2(1H)-thione analogues: synthesis and antiproliferative activity” (Eur J Med Chem, 2009)

test system: MCF7; assay: Growth inhibition of human MCF7 cells after 48 hrs by sulforhodamine B assay; assay type: functional; conditions: MCF7, 48 h
Method in brief: (§1)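 NCI screen panel. Five 10-fold concentrations from 10^-4 to 10^-8 M. Exposure for the last 48 h of a 72 h incubation. Growth estimated by sulforhodamine B protein assay. GI50 is the concentration giving 50% growth inhibition. Where that level was not reached or was exceeded, the value is given as above or below the highest or lowest concentration tested.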

Structure (SMILES) | GI50 [µM]
O=C(c1ccc(Cl)c(Cl)c1)N1CCN(C(=O)c2ccc(Cl)c(Cl)c2)C1=S | 5.6
COc1cc(C(=O)N2CCN(C(=O)c3cc(OC)c(OC)c(OC)c3)C2=S)cc(OC)c1OC | 5.2
O=C(c1ccco1)N1CCN(C(=O)c2ccco2)C1=S | 3
O=C(c1ccc(Cl)cc1Cl)N1CCN(C(=O)c2ccc(Cl)cc2Cl)C1=S | 18.3

test system: SNB-19; assay: Growth inhibition of human SNB19 cells after 48 hrs by sulforhodamine B assay; assay type: functional; conditions: SNB-19, 48 h
Method in brief: (§2)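 NCI in vitro panel screen. Compounds tested at five 10-fold dilutions, 10^-4 to 10^-8 M. Cells in 96-well plates were exposed for the last 48 h of a 72 h incubation. Viability/growth was read by sulforhodamine B protein assay. GI50 is the concentration giving 50% growth inhibition. Values beyond the tested range are reported as greater or less than the maximum or minimum concentration.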

Structure (SMILES) | GI50 [µM]
O=C(c1ccc(Cl)c(Cl)c1)N1CCN(C(=O)c2ccc(Cl)c(Cl)c2)C1=S | 21.4
COc1cc(C(=O)N2CCN(C(=O)c3cc(OC)c(OC)c(OC)c3)C2=S)cc(OC)c1OC | 18.5
O=C(c1ccco1)N1CCN(C(=O)c2ccco2)C1=S | 25.4
O=C(c1ccc(Cl)cc1Cl)N1CCN(C(=O)c2ccc(Cl)cc2Cl)C1=S | 24.9

test system: not listed separately; assay: Growth inhibition of human Hs 578T cells after 48 hrs by sulforhodamine B assay; assay type: functional; conditions: not given; method in brief: as §1

Structure (SMILES) | GI50 [µM]
O=C(c1ccc(Cl)c(Cl)c1)N1CCN(C(=O)c2ccc(Cl)c(Cl)c2)C1=S | 29.1
COc1cc(C(=O)N2CCN(C(=O)c3cc(OC)c(OC)c(OC)c3)C2=S)cc(OC)c1OC | 24.7
O=C(c1ccco1)N1CCN(C(=O)c2ccco2)C1=S | 6.8
O=C(c1ccc(Cl)cc1Cl)N1CCN(C(=O)c2ccc(Cl)cc2Cl)C1=S | 41

test system: NCI-H226; assay: Growth inhibition of human NCI-H226 cells after 48 hrs by sulforhodamine B assay; assay type: functional; conditions: NCI-H226, 48 h; method in brief: as §1

Structure (SMILES) | GI50 [µM]
O=C(c1ccc(Cl)c(Cl)c1)N1CCN(C(=O)c2ccc(Cl)c(Cl)c2)C1=S | 19
COc1cc(C(=O)N2CCN(C(=O)c3cc(OC)c(OC)c(OC)c3)C2=S)cc(OC)c1OC | 19.5
O=C(c1ccco1)N1CCN(C(=O)c2ccco2)C1=S | 28.7
O=C(c1ccc(Cl)cc1Cl)N1CCN(C(=O)c2ccc(Cl)cc2Cl)C1=S | 40.9

test system: CCRF-CEM; assay: Growth inhibition of human CCRF-CEM cells after 48 hrs by sulforhodamine B assay; assay type: functional; conditions: not given; method in brief: as §1

Structure (SMILES) | GI50 [µM]
O=C(c1ccc(Cl)c(Cl)c1)N1CCN(C(=O)c2ccc(Cl)c(Cl)c2)C1=S | 4.5
COc1cc(C(=O)N2CCN(C(=O)c3cc(OC)c(OC)c(OC)c3)C2=S)cc(OC)c1OC | 12.2
O=C(c1ccco1)N1CCN(C(=O)c2ccco2)C1=S | 1.2
O=C(c1ccc(Cl)cc1Cl)N1CCN(C(=O)c2ccc(Cl)cc2Cl)C1=S | 19.5

test system: HOP-92; assay: Growth inhibition of human HOP92 cells after 48 hrs by sulforhodamine B assay; assay type: functional; conditions: HOP-92, 48 h; method in brief: as §1

Structure (SMILES) | GI50 [µM]
O=C(c1ccc(Cl)c(Cl)c1)N1CCN(C(=O)c2ccc(Cl)c(Cl)c2)C1=S | 20
COc1cc(C(=O)N2CCN(C(=O)c3cc(OC)c(OC)c(OC)c3)C2=S)cc(OC)c1OC | 16.1
O=C(c1ccco1)N1CCN(C(=O)c2ccco2)C1=S | 12.7
O=C(c1ccc(Cl)cc1Cl)N1CCN(C(=O)c2ccc(Cl)cc2Cl)C1=S | 7.8

test system: OVCAR-5; assay: Growth inhibition of human OVCAR5 cells after 48 hrs by sulforhodamine B assay; assay type: functional; conditions: OVCAR-5, 48 h; method in brief: as §1

Structure (SMILES) | GI50 [µM]
O=C(c1ccc(Cl)c(Cl)c1)N1CCN(C(=O)c2ccc(Cl)c(Cl)c2)C1=S | 24.3
COc1cc(C(=O)N2CCN(C(=O)c3cc(OC)c(OC)c(OC)c3)C2=S)cc(OC)c1OC | 23.2
O=C(c1ccco1)N1CCN(C(=O)c2ccco2)C1=S | 17.8
O=C(c1ccc(Cl)cc1Cl)N1CCN(C(=O)c2ccc(Cl)cc2Cl)C1=S | 21.6

test system: SW-620; assay: Growth inhibition of human SW620 cells after 48 hrs by sulforhodamine B assay; assay type: functional; conditions: SW-620, 48 h; method in brief: as §2

Structure (SMILES) | GI50 [µM]
O=C(c1ccc(Cl)c(Cl)c1)N1CCN(C(=O)c2ccc(Cl)c(Cl)c2)C1=S | 21.3
COc1cc(C(=O)N2CCN(C(=O)c3cc(OC)c(OC)c(OC)c3)C2=S)cc(OC)c1OC | 20.3
O=C(c1ccco1)N1CCN(C(=O)c2ccco2)C1=S | 5.5
O=C(c1ccc(Cl)cc1Cl)N1CCN(C(=O)c2ccc(Cl)cc2Cl)C1=S | 28.2

test system: SF-295; assay: Growth inhibition of human SF295 cells after 48 hrs by sulforhodamine B assay; assay type: functional; conditions: SF-295, 48 h; method in brief: as §1

Structure (SMILES) | GI50 [µM]
O=C(c1ccc(Cl)c(Cl)c1)N1CCN(C(=O)c2ccc(Cl)c(Cl)c2)C1=S | 18.5
COc1cc(C(=O)N2CCN(C(=O)c3cc(OC)c(OC)c(OC)c3)C2=S)cc(OC)c1OC | 19
O=C(c1ccco1)N1CCN(C(=O)c2ccco2)C1=S | 16.9
O=C(c1ccc(Cl)cc1Cl)N1CCN(C(=O)c2ccc(Cl)cc2Cl)C1=S | 22.9

test system: SK-OV-3; assay: Growth inhibition of human SKOV3 cells after 48 hrs by sulforhodamine B assay; assay type: functional; conditions: SK-OV-3, 48 h; method in brief: as §1

Structure (SMILES) | GI50 [µM]
O=C(c1ccc(Cl)c(Cl)c1)N1CCN(C(=O)c2ccc(Cl)c(Cl)c2)C1=S | 18.2
COc1cc(C(=O)N2CCN(C(=O)c3cc(OC)c(OC)c(OC)c3)C2=S)cc(OC)c1OC | 20.2
O=C(c1ccco1)N1CCN(C(=O)c2ccco2)C1=S | 16
O=C(c1ccc(Cl)cc1Cl)N1CCN(C(=O)c2ccc(Cl)cc2Cl)C1=S | 22.8

test system: not listed separately; assay: Growth inhibition of human […] cells after 48 hrs by sulforhodamine B assay; assay type: functional; conditions: not given; method in brief: as §1

Structure (SMILES) | GI50 [nM]
O=C(c1ccc(Cl)c(Cl)c1)N1CCN(C(=O)c2ccc(Cl)c(Cl)c2)C1=S | 1800
COc1cc(C(=O)N2CCN(C(=O)c3cc(OC)c(OC)c(OC)c3)C2=S)cc(OC)c1OC | 3700
O=C(c1ccco1)N1CCN(C(=O)c2ccco2)C1=S | 2000
O=C(c1ccc(Cl)cc1Cl)N1CCN(C(=O)c2ccc(Cl)cc2Cl)C1=S | 12900

test system: SK-MEL-5; assay: Growth inhibition of human SK-MEL-5 cells after 48 hrs by sulforhodamine B assay; assay type: functional; conditions: SK-MEL-5, 48 h; method in brief: as §1

Structure (SMILES) | GI50 [µM]
O=C(c1ccco1)N1CCN(C(=O)c2ccco2)C1=S | 10.1

test system: SR; assay: Growth inhibition of human SR cells after 48 hrs by sulforhodamine B assay; assay type: functional; conditions: not given; method in brief: as §2

Structure (SMILES) | GI50 [nM]
O=C(c1ccco1)N1CCN(C(=O)c2ccco2)C1=S | 1800

test system: 786-0; assay: Growth inhibition of human 786-0 cells after 48 hrs by sulforhodamine B assay; assay type: functional; conditions: 786-0, 48 h; method in brief: as §1

Structure (SMILES) | GI50 [µM]
O=C(c1ccc(Cl)c(Cl)c1)N1CCN(C(=O)c2ccc(Cl)c(Cl)c2)C1=S | 7.2
COc1cc(C(=O)N2CCN(C(=O)c3cc(OC)c(OC)c(OC)c3)C2=S)cc(OC)c1OC | 11.4
O=C(c1ccco1)N1CCN(C(=O)c2ccco2)C1=S | 3.3
O=C(c1ccc(Cl)cc1Cl)N1CCN(C(=O)c2ccc(Cl)cc2Cl)C1=S | 18.6

test system: UACC-257; assay: Growth inhibition of human UACC257 cells after 48 hrs by sulforhodamine B assay; assay type: functional; conditions: UACC-257, 48 h; method in brief: as §2

Structure (SMILES) | GI50 [µM]
O=C(c1ccc(Cl)c(Cl)c1)N1CCN(C(=O)c2ccc(Cl)c(Cl)c2)C1=S | 17.3
COc1cc(C(=O)N2CCN(C(=O)c3cc(OC)c(OC)c(OC)c3)C2=S)cc(OC)c1OC | 21.7
O=C(c1ccco1)N1CCN(C(=O)c2ccco2)C1=S | 4.6
O=C(c1ccc(Cl)cc1Cl)N1CCN(C(=O)c2ccc(Cl)cc2Cl)C1=S | 28.2

test system: UACC-62; assay: Growth inhibition of human UACC62 cells after 48 hrs by sulforhodamine B assay; assay type: functional; conditions: UACC-62, 48 h; method in brief: as §2

Structure (SMILES) | GI50 [µM]
O=C(c1ccc(Cl)c(Cl)c1)N1CCN(C(=O)c2ccc(Cl)c(Cl)c2)C1=S | 18.1
COc1cc(C(=O)N2CCN(C(=O)c3cc(OC)c(OC)c(OC)c3)C2=S)cc(OC)c1OC | 14.9
O=C(c1ccco1)N1CCN(C(=O)c2ccco2)C1=S | 3.2
O=C(c1ccc(Cl)cc1Cl)N1CCN(C(=O)c2ccc(Cl)cc2Cl)C1=S | 17.3

test system: T47D; assay: Growth inhibition of human T47D cells after 48 hrs by sulforhodamine B assay; assay type: functional; conditions: not given; method in brief: as §2

Structure (SMILES) | GI50 [µM]
O=C(c1ccc(Cl)c(Cl)c1)N1CCN(C(=O)c2ccc(Cl)c(Cl)c2)C1=S | 17.5
COc1cc(C(=O)N2CCN(C(=O)c3cc(OC)c(OC)c(OC)c3)C2=S)cc(OC)c1OC | 13.1
O=C(c1ccco1)N1CCN(C(=O)c2ccco2)C1=S | 4.9
O=C(c1ccc(Cl)cc1Cl)N1CCN(C(=O)c2ccc(Cl)cc2Cl)C1=S | 19.5

test system: NCI-H460; assay: Growth inhibition of human NCI-H460 cells after 48 hrs by sulforhodamine B assay; assay type: functional; conditions: NCI-H460, 48 h; method in brief: as §1

Structure (SMILES) | GI50 [µM]
O=C(c1ccc(Cl)c(Cl)c1)N1CCN(C(=O)c2ccc(Cl)c(Cl)c2)C1=S | 22
COc1cc(C(=O)N2CCN(C(=O)c3cc(OC)c(OC)c(OC)c3)C2=S)cc(OC)c1OC | 27.2
O=C(c1ccco1)N1CCN(C(=O)c2ccco2)C1=S | 3.3
O=C(c1ccc(Cl)cc1Cl)N1CCN(C(=O)c2ccc(Cl)cc2Cl)C1=S | 35.4

test system: Malme-3M; assay: Growth inhibition of human MALME-3M cells after 48 hrs by sulforhodamine B assay; assay type: functional; conditions: not given; method in brief: as §1

Structure (SMILES) | GI50 [µM]
O=C(c1ccc(Cl)c(Cl)c1)N1CCN(C(=O)c2ccc(Cl)c(Cl)c2)C1=S | 14.9
COc1cc(C(=O)N2CCN(C(=O)c3cc(OC)c(OC)c(OC)c3)C2=S)cc(OC)c1OC | 13.4
O=C(c1ccco1)N1CCN(C(=O)c2ccco2)C1=S | 3.7
O=C(c1ccc(Cl)cc1Cl)N1CCN(C(=O)c2ccc(Cl)cc2Cl)C1=S | 25.4

test system: COLO 205; assay: Growth inhibition of human COLO205 cells after 48 hrs by sulforhodamine B assay; assay type: functional; conditions: COLO 205, 48 h; method in brief: as §1

Structure (SMILES) | GI50 [µM]
O=C(c1ccc(Cl)c(Cl)c1)N1CCN(C(=O)c2ccc(Cl)c(Cl)c2)C1=S | 17.7
COc1cc(C(=O)N2CCN(C(=O)c3cc(OC)c(OC)c(OC)c3)C2=S)cc(OC)c1OC | 19.4
O=C(c1ccco1)N1CCN(C(=O)c2ccco2)C1=S | 9.4
O=C(c1ccc(Cl)cc1Cl)N1CCN(C(=O)c2ccc(Cl)cc2Cl)C1=S | 21

test system: SK-MEL-28; assay: Growth inhibition of human SK-MEL-28 cells after 48 hrs by sulforhodamine B assay; assay type: functional; conditions: SK-MEL-28, 48 h; method in brief: as §1

Structure (SMILES) | GI50 [µM]
O=C(c1ccc(Cl)c(Cl)c1)N1CCN(C(=O)c2ccc(Cl)c(Cl)c2)C1=S | 30.6
COc1cc(C(=O)N2CCN(C(=O)c3cc(OC)c(OC)c(OC)c3)C2=S)cc(OC)c1OC | 17.2
O=C(c1ccco1)N1CCN(C(=O)c2ccco2)C1=S | 5.5
O=C(c1ccc(Cl)cc1Cl)N1CCN(C(=O)c2ccc(Cl)cc2Cl)C1=S | 18.4

test system: MDA-MB-231; assay: Growth inhibition of human MDA-MB-231 cells after 48 hrs by sulforhodamine B assay; assay type: functional; conditions: MDA-MB-231, 48 h; method in brief: as §1

Structure (SMILES) | GI50 [µM]
O=C(c1ccc(Cl)c(Cl)c1)N1CCN(C(=O)c2ccc(Cl)c(Cl)c2)C1=S | 18.8
COc1cc(C(=O)N2CCN(C(=O)c3cc(OC)c(OC)c(OC)c3)C2=S)cc(OC)c1OC | 16.7
O=C(c1ccco1)N1CCN(C(=O)c2ccco2)C1=S | 12.2
O=C(c1ccc(Cl)cc1Cl)N1CCN(C(=O)c2ccc(Cl)cc2Cl)C1=S | 19.1
